Experimental findings from ChEMBL document CHEMBL2163205 (J Med Chem, 2012) are described below.

The target of one data set is Cathepsin B (Homo sapiens, UniProt P07858). In words: Inhibition of human recombinant CatB assessed as suppression of enzyme-mediated Z-Arg-Arg-AMC cleavage by QFRET assay. Put shortly:
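Recombinant human Cat B at 0.5 nM final was preincubated with compound for 30 min at room temperature. Z-Arg-Arg-AMC (100 μM final) was added in potassium phosphate buffer, pH 6.4, incubated 1 h, then stopped with acetic acid. Fluorescence read at ex 360/em 425 nm with background correction; IC50 by nonlinear regression.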

Data set [1] can be described thus: Intrinsic clearance in rat liver microsomes assessed as metabolic turnover.
Another data set has as its target Procathepsin L (Homo sapiens, UniProt P07711). Kind of data set: Inhibition of human recombinant CatL assessed as suppression of enzyme-mediated Z-Phe-Arg-AMC cleavage by QFRET assay. Put shortly: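 Recombinant human Cat L at 0.1 nM final was preincubated with compound for 30 min, then Z-Phe-Arg-AMC (10 μM final) was added. QFRET cleavage was run 1 h at room temperature and stopped with acetic acid. Fluorescence read at ex 360/em 425 nm; IC50 by variable-slope nonlinear regression.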

Data set [2] can be described thus: Intrinsic clearance in human liver microsomes assessed as metabolic turnover.
Another data set has as its target T1, Cathepsin K (Homo sapiens, UniProt P43235).
T1 sequence (P43235 whole entry): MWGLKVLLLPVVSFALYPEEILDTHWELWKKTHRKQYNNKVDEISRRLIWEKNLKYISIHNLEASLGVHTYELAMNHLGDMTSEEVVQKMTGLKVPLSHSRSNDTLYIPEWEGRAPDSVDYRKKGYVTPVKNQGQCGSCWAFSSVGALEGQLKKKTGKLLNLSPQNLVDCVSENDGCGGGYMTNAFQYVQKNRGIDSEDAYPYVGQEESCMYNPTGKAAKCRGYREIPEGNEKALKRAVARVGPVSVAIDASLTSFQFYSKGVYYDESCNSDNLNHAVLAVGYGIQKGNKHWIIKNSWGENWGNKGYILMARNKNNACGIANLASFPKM
In words: Inhibition of human recombinant CatK assessed as suppression of enzyme-mediated Z-Phe-Arg-AMC cleavage incubated for 1 hrs by QFRET assay.

A further data set concerns the target Cathepsin S (Homo sapiens, UniProt P25774). Kind of data set: Inhibition of human recombinant CatS assessed as suppression of enzyme-mediated Z-Val-Val-Arg-AMC cleavage by QFRET assay. Put shortly: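 Recombinant human Cat S at 0.5 nM final was preincubated with compound for 30 min at room temperature. Z-Val-Val-Arg-AMC (100 μM final) was added in potassium phosphate buffer, pH 6.4, incubated 1 h, then stopped with acetic acid. AMC fluorescence read at ex 360/em 425 nm; IC50 by nonlinear regression.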

The nature of data set [3]: Aqueous solubility of the compound at pH 7.4. The conditions noted are these: buffer.
A short description of data set [4]: Lipophilicity, log D of the compound at pH 7.4. The conditions noted are these: buffer.

Molecules are shown by their SMILES. ≈ marks a conversion by molar mass, not a printed value.

Chain of Cathepsin S (P25774 whole entry): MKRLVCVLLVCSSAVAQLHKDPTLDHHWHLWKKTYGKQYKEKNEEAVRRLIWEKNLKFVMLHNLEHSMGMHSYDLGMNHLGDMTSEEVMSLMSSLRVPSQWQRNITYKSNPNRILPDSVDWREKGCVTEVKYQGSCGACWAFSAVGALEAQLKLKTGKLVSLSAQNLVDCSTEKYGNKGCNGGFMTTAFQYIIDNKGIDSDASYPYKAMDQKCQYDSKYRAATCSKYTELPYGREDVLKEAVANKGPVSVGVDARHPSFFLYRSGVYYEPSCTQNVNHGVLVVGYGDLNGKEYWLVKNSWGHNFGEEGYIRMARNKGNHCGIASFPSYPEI
Chain of Procathepsin L (P07711 whole entry): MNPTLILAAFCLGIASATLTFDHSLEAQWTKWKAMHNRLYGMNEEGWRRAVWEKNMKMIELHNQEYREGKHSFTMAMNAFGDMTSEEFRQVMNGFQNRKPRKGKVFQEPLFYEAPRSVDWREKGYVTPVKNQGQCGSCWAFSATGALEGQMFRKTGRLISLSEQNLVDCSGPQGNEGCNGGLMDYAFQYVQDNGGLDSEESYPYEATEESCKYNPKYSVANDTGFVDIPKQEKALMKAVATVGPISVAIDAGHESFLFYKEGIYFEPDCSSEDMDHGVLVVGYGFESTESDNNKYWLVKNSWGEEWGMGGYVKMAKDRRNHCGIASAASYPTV

As for `CSc1cccc2c3c([nH]c12)CCN(C(=O)[C@@H]1CCCC[C@H]1C(=O)NC1(C#N)CC1)C3`, the half-inhibitory concentration (IC50) is more than 2900 nM on Cathepsin B, “Not Active” at Procathepsin L, 4 nM on Cathepsin K and more than 4000 nM on Cathepsin S. The microsomal CLint in data set [1] is 303 µL/min/mg; in data set [2] it was 79 µL/min/mg.
`CCOc1cccc2c3c([nH]c12)CCN(C(=O)[C@@H]1CCCC[C@H]1C(=O)NC1(C#N)CC1)C3` registered a solubility in data set [3] of 300 µM (≈ 130 µg/mL). In addition, the IC50 at Cathepsin B is more than 2900 nM; at Procathepsin L, “Not Active”; at Cathepsin K, less than 1 nM; at Cathepsin S, more than 4000 nM. The intrinsic clearance (microsomal CLint) in data set [1] is 62 µL/min/mg; in data set [2] it was 13 µL/min/mg. The log distribution coefficient (logD) in data set [4] was found to be 3.1.
Consider `N#CCNC(=O)[C@@H]1CCCC[C@H]1C(=O)N1CC=CCC1`, for which the intrinsic clearance (microsomal CLint) was 41 µL/min/mg in data set [1] and 4.5 µL/min/mg in data set [2]. Further, the half-maximal inhibitory concentration (IC50) was more than 100000 nM on Procathepsin L (read-out: IC50) and 18 nM on Cathepsin K.
As for `COc1ccccc1C(C#N)NC(=O)[C@@H]1CCCC[C@H]1C(=O)N1CCN(Cc2ccc(F)cc2)CC1` (some centres undefined), the IC50 came out at 1 nM on Cathepsin K and 76 nM on Cathepsin S.
With `N#CC1(NC(=O)[C@@H]2CCCC[C@H]2C(=O)N2CCc3[nH]c4ccc(Cl)cc4c3C2)CC1`, the solubility in data set [3] was 130 µM (≈ 55.2 µg/mL). For the same compound, the IC50 at Cathepsin B is more than 2900 nM; on Procathepsin L it was “Not Active”; at Cathepsin S it was more than 4000 nM. For the same compound, the microsomal CLint in data set [1] was more than 350 µL/min/mg; in data set [2], 87 µL/min/mg. For the same compound, the log distribution coefficient (logD) in data set [4] came to 3.7.
`N#CC1(NC(=O)[C@@H]2CCCC[C@H]2C(=O)N2CCc3[nH]c4ccc(C(F)(F)F)cc4c3C2)CC1` had a solubility in data set [3] of 74 µM (≈ 33.9 µg/mL). Also, the half-maximal inhibitory concentration (IC50) on Cathepsin B is more than 2900 nM; on Procathepsin L, “Not Active”; at Cathepsin S, more than 4000 nM. In addition, the intrinsic clearance (microsomal CLint) in data set [1] worked out at 82 µL/min/mg; in data set [2], 33 µL/min/mg. In data set [4], this compound came in with a logD of 4.2.
As to `N#CC1(NC(=O)[C@@H]2CCCC[C@H]2C(=O)N2CCc3[nH]c4c(Br)cccc4c3C2)CC1`, the IC50 at Cathepsin B is more than 2900 nM; on Procathepsin L, “Not Active”; at Cathepsin K it was 4 nM. The microsomal CLint in data set [1] turned out to be 164 µL/min/mg; in data set [2], 43 µL/min/mg.
As to `N#CCNC(=O)[C@@H]1CCCC[C@H]1C(=O)N1CCc2[nH]c3ccc(F)cc3c2C1`, the half-maximal inhibitory concentration (IC50) at Cathepsin B was 1420 nM; on Procathepsin L (read-out: IC50), more than 40000 nM; at Cathepsin K, less than 1 nM. Also, the microsomal CLint is more than 250 µL/min/mg in data set [1] and 18 µL/min/mg in data set [2].
`CC(C)c1ccc2[nH]c3c(c2c1)CN(C(=O)[C@@H]1CCCC[C@H]1C(=O)NC1(C#N)CC1)CC3` displayed a solubility in data set [3] of 84 µM (≈ 36.3 µg/mL). Also, the half-inhibitory concentration (IC50) at Cathepsin B was more than 2900 nM; on Procathepsin L it was “Not Active”; at Cathepsin K, 50 nM; on Cathepsin S it was more than 4000 nM. Also, the log distribution coefficient (logD) in data set [4] worked out at 4.1.
Turning to `N#CC(NC(=O)[C@@H]1CCCC[C@H]1C(=O)N1CCN(c2ccc(F)cc2)CC1)c1ccccc1` (some centres undefined), the half-inhibitory concentration (IC50) at Cathepsin K came out at 3 nM; at Cathepsin S, 258 nM.
In the case of `CC(C)(F)C[C@H](N[C@@H](c1ccc(-c2ccc(S(C)(=O)=O)cc2)cc1)C(F)(F)F)C(=O)NC1(C#N)CC1` [ODANACATIB], the IC50 at Cathepsin K was less than 1 nM; on Cathepsin S, 183 nM.
For the compound `N#CC1(NC(=O)[C@@H]2CCCC[C@H]2C(=O)N2CCc3[nH]c4c(Cl)cccc4c3C2)CC1`, the values for the IC50 at Cathepsin B, on Procathepsin L and at Cathepsin K were more than 2900 nM, “Not Active” and 2 nM, respectively. Further, the intrinsic metabolic clearance (microsomal CLint) in data set [1] was determined as 226 µL/min/mg; in data set [2] it was 46 µL/min/mg.
Consider `C[C@@H](C#N)NC(=O)[C@@H]1CCCC[C@H]1C(=O)N1CCc2[nH]c3ccc(F)cc3c2C1`, for which the IC50 is 73500 nM at Cathepsin B, more than 40000 nM at Procathepsin L (read-out: IC50), 17.3 nM at Cathepsin K and more than 70000 nM on Cathepsin S. The compound also yielded a logD in data set [4] of 3.5.
Turning to `N#CCNC(=O)[C@@H]1CCCC[C@H]1C(=O)N1CCc2ccccc2C1`, the values for the half-maximal inhibitory concentration (IC50) on Cathepsin B, on Procathepsin L (read-out: IC50) and on Cathepsin K were 712 nM, 3110 nM and 2 nM, respectively. Further, the results for the microsomal CLint in data set [1] and in data set [2] were 145 µL/min/mg and 23 µL/min/mg, respectively.
